# Test results as given in ChEMBL document CHEMBL1151705, “Novel azalides derived from 16-membered macrolides. Part II: Isolation of the linear 9-formylcarboxylic acid and its sequential macrocyclization with an amino alcohol or an azidoamine” (2008).
# Experiments:
# Assay type in all cases: functional
# [1] = system: Streptococcus pneumoniae; assay: Antimicrobial activity against drug-susceptible Streptococcus pneumoniae 2 after 20 hrs by agar dilution method; settings: Streptococcus pneumoniae, 20 h; read-out: MIC
# How it was run: (§1)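 Streptococci, H. influenzae and M. catarrhalis were precultured on blood agar plates. Suspensions of about 10⁶ CFU/ml were inoculated onto sensitivity disk agar supplemented with 5% horse blood and incubated at 37 °C for 20 h. MIC was read as the lowest drug concentration with no visible growth.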
# [2] = system: Staphylococcus aureus; assay: Antimicrobial activity against drug-susceptible Staphylococcus aureus 2 after 20 hrs by agar dilution method; settings: Staphylococcus aureus, 20 h; read-out: MIC
# How it was run: (§2)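 Agar dilution MIC. S. aureus seed culture was grown in sensitivity test broth. Cell suspension (about 10⁶ CFU/ml) was inoculated onto sensitivity disk agar with 5% horse blood and incubated at 37 °C for 20 h. MIC was the lowest drug concentration that prevented visible growth.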
# [3] = system: Streptococcus pneumoniae; assay: Antimicrobial activity against Streptococcus pneumoniae 9 expressing mefA after 20 hrs by agar dilution method; settings: Streptococcus pneumoniae, 20 h; read-out: MIC; how it was run: as §1
# [4] = system: Moraxella catarrhalis; assay: Antimicrobial activity against drug-susceptible Moraxella catarrhalis 1 after 20 hrs by agar dilution method; settings: Moraxella catarrhalis, 20 h; read-out: MIC; how it was run: as §1
# [5] = system: Staphylococcus aureus; assay: Antimicrobial activity against Staphylococcus aureus 5 expressing inducible ermB after 20 hrs by agar dilution method; settings: Staphylococcus aureus, 20 h; read-out: MIC; how it was run: as §2
# [6] = system: Staphylococcus aureus; assay: Antimicrobial activity against drug-susceptible Staphylococcus aureus 3 after 20 hrs by agar dilution method; settings: Staphylococcus aureus, 20 h; read-out: MIC; how it was run: as §2
# [7] = system: Staphylococcus aureus; assay: Antimicrobial activity against Staphylococcus aureus 6 expressing inducible ermB after 20 hrs by agar dilution method; how it was run: as §2
# [8] = system: Streptococcus pyogenes; assay: Antimicrobial activity against Streptococcus pyogenes 2 constitutively expressing ermB after 20 hrs by agar dilution method; how it was run: as §1
# [9] = system: Haemophilus influenzae; assay: Antimicrobial activity against drug-susceptible Haemophilus influenzae 2 after 20 hrs by agar dilution method; settings: Haemophilus influenzae, 20 h; read-out: MIC; how it was run: as §1
# [10] = system: Streptococcus pneumoniae; assay: Antimicrobial activity against Streptococcus pneumoniae 5 constitutively expressing ermB/mefA after 20 hrs by agar dilution method; settings: Streptococcus pneumoniae, 20 h; read-out: MIC; how it was run: as §1
# [11] = system: Streptococcus pneumoniae; assay: Antimicrobial activity against Streptococcus pneumoniae 8 expressing inducible ermB after 20 hrs by agar dilution method; settings: Streptococcus pneumoniae, 20 h; read-out: MIC; how it was run: as §1
# [12] = system: Haemophilus influenzae; assay: Antimicrobial activity against drug-susceptible Haemophilus influenzae 3 after 20 hrs by agar dilution method; settings: Haemophilus influenzae, 20 h; read-out: MIC; how it was run: as §1
# [13] = system: Haemophilus influenzae; assay: Antimicrobial activity against drug-susceptible Haemophilus influenzae 1 after 20 hrs by agar dilution method; settings: Haemophilus influenzae, 20 h; read-out: MIC; how it was run: as §1
# [14] = system: Haemophilus influenzae; assay: Antimicrobial activity against drug-susceptible Haemophilus influenzae 4 after 20 hrs by agar dilution method; settings: Haemophilus influenzae, 20 h; read-out: MIC; how it was run: as §1
# [15] = system: Streptococcus pyogenes; assay: Antimicrobial activity against Streptococcus pyogenes 3 expressing mefA after 20 hrs by agar dilution method; settings: Streptococcus pyogenes, 20 h; read-out: MIC; how it was run: as §1
# [16] = system: Streptococcus pneumoniae; assay: Antimicrobial activity against Streptococcus pneumoniae 6 constitutively expressing ermB after 20 hrs by agar dilution method; settings: Streptococcus pneumoniae, 20 h; read-out: MIC; how it was run: as §1
# [17] = system: Staphylococcus aureus; assay: Antimicrobial activity against drug-susceptible Staphylococcus aureus 209P JC-1 after 20 hrs by agar dilution method; settings: Staphylococcus aureus, 209P, 20 h; read-out: MIC; how it was run: as §2
# [18] = system: Streptococcus pneumoniae; assay: Antimicrobial activity against Streptococcus pneumoniae 7 expressing inducible ermB after 20 hrs by agar dilution method; settings: Streptococcus pneumoniae, 20 h; read-out: MIC; how it was run: as §1
# [19] = system: Moraxella catarrhalis; assay: Antimicrobial activity against drug-susceptible Moraxella catarrhalis 2 after 20 hrs by agar dilution method; settings: Moraxella catarrhalis, 20 h; read-out: MIC; how it was run: as §1
# [20] = system: Staphylococcus aureus; assay: Antimicrobial activity against Staphylococcus aureus 4 constitutively expressing ermA after 20 hrs by agar dilution method; how it was run: as §2
# [21] = system: Streptococcus pneumoniae; assay: Antimicrobial activity against drug-susceptible Streptococcus pneumoniae DP1 Type1 after 20 hrs by agar dilution method; settings: Streptococcus pneumoniae, 20 h; read-out: MIC; how it was run: as §1
# [22] = system: Streptococcus pyogenes; assay: Antimicrobial activity against drug-susceptible Streptococcus pyogenes 1 after 20 hrs by agar dilution method; settings: Streptococcus pyogenes, 20 h; read-out: MIC; how it was run: as §1
# [23] = system: Streptococcus pneumoniae; assay: Antimicrobial activity against Streptococcus pneumoniae 10 expressing mefA after 20 hrs by agar dilution method; settings: Streptococcus pneumoniae, 20 h; read-out: MIC; how it was run: as §1
MIC [1],MIC [2],MIC [3],MIC [4],MIC [5],MIC [6],MIC [7],MIC [8],MIC [9],MIC [10],MIC [11],MIC [12],MIC [13],MIC [14],MIC [15],MIC [17],MIC [18],MIC [19],MIC [20],MIC [21],Compound,further results
0.5 µg/mL,2 µg/mL,1 µg/mL,0.5 µg/mL,1 µg/mL,1 µg/mL,2 µg/mL,> 128 µg/mL,2 µg/mL,> 128 µg/mL,> 128 µg/mL,8 µg/mL,> 128 µg/mL,8 µg/mL,1 µg/mL,0.5 µg/mL,> 128 µg/mL,1 µg/mL,> 128 µg/mL,0.5 µg/mL,CCOC(=O)[C@H]1[C@H](C)O[C@@H](O[C@H]2[C@H](N(C)C)[C@@H](O)[C@H](O[C@H]3[C@@H](CC=O)C[C@@H](C)[C@@H](OC(C)=O)CN(CCCCc4ccccc4)CCNC(=O)C[C@@H](OC(=O)CC)[C@@H]3OC)O[C@@H]2C)C[C@@]1(C)OC(C)=O,MIC [16]: > 128 µg/mL; MIC [22]: 0.5 µg/mL; MIC [23]: 0.5 µg/mL
0.5 µg/mL,1 µg/mL,0.25 µg/mL,0.25 µg/mL,0.25 µg/mL,0.5 µg/mL,1 µg/mL,> 128 µg/mL,0.5 µg/mL,> 128 µg/mL,32 µg/mL,2 µg/mL,16 µg/mL,4 µg/mL,0.5 µg/mL,0.25 µg/mL,32 µg/mL,0.25 µg/mL,> 128 µg/mL,0.25 µg/mL,CCOC(=O)[C@H]1[C@H](C)O[C@@H](O[C@H]2[C@H](N(C)C)[C@@H](O)[C@H](O[C@H]3[C@@H](CC=O)C[C@@H](C)[C@@H](OC(C)=O)CN(CCCCc4ccccc4)CCCNC(=O)C[C@@H](OC(=O)CC)[C@@H]3OC)O[C@@H]2C)C[C@@]1(C)OC(C)=O,MIC [16]: > 128 µg/mL; MIC [22]: 0.13 µg/mL; MIC [23]: 0.25 µg/mL
0.13 µg/mL,1 µg/mL,0.13 µg/mL,2 µg/mL,0.5 µg/mL,0.5 µg/mL,0.5 µg/mL,> 128 µg/mL,1 µg/mL,> 128 µg/mL,16 µg/mL,4 µg/mL,16 µg/mL,8 µg/mL,1 µg/mL,0.5 µg/mL,16 µg/mL,1 µg/mL,> 128 µg/mL,0.06 µg/mL,CCOC(=O)[C@H]1[C@H](C)O[C@@H](O[C@H]2[C@H](N(C)C)[C@@H](O)[C@H](O[C@H]3[C@@H](CC=O)C[C@@H](C)[C@@H](O)CN(CCCc4ccnc5ccccc45)CCCNC(=O)C[C@@H](OC(=O)CC)[C@@H]3OC)O[C@@H]2C)C[C@@]1(C)O,MIC [16]: > 128 µg/mL; MIC [22]: 0.25 µg/mL; MIC [23]: 0.13 µg/mL
0.13 µg/mL,1 µg/mL,0.25 µg/mL,0.13 µg/mL,0.25 µg/mL,0.25 µg/mL,0.5 µg/mL,> 128 µg/mL,1 µg/mL,> 128 µg/mL,16 µg/mL,4 µg/mL,16 µg/mL,8 µg/mL,0.13 µg/mL,0.25 µg/mL,4 µg/mL,0.25 µg/mL,> 128 µg/mL,0.13 µg/mL,CCOC(=O)[C@H]1[C@H](C)O[C@@H](O[C@H]2[C@H](N(C)C)[C@@H](O)[C@H](O[C@H]3[C@@H](CC=O)C[C@@H](C)[C@@H](O)CN(CCCCc4ccccc4)CCCOC(=O)C[C@@H](OC(=O)CC)[C@@H]3OC)O[C@@H]2C)C[C@@]1(C)OC(C)=O,MIC [22]: 0.06 µg/mL; MIC [23]: 0.13 µg/mL
